Ki, selectivity n/e and selectivity n/i data for four compounds are collected here from paper PMC3574199 (Bioorganic & medicinal chemistry, 2012).

Molecules are shown by their SMILES.

Common to all, as to type: biochemical
One assay deals with rat nNOS (Rattus norvegicus, UniProt P29476). Put plainly: Nitric oxide hemoglobin capture assay, nNOS. The essentials: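 Recombinant rat nNOS was expressed in E. coli. Assays ran at room temperature in 100 mM Hepes pH 7.4 with 10 µM L-arginine, 1.6 mM CaCl2, 11.6 µg/mL calmodulin, 100 µM DTT, 100 µM NADPH, 6.5 µM H4B and 3.0 µM oxyhemoglobin. Enzyme addition started the reaction, and initial rates came from NO-hemoglobin formation at 401 nm over 60 sec. Ki = IC50/(1+[S]/Km), Km 1.3 µM.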

A further assay addresses bovine eNOS (Bos taurus, UniProt P29473). The experiment in a line: Nitric oxide hemoglobin capture assay, eNOS. To be noted: for selectivity n/e: ratio of Ki (eNOS) to Ki (nNOS).
The next assay concerns the target murine macrophage iNOS (Mus musculus, UniProt P29477). Put plainly: Nitric oxide hemoglobin capture assay, iNOS. To be noted: for selectivity n/i: ratio of Ki (iNOS) to Ki (nNOS).

murine macrophage iNOS, sequence (P29477 whole entry): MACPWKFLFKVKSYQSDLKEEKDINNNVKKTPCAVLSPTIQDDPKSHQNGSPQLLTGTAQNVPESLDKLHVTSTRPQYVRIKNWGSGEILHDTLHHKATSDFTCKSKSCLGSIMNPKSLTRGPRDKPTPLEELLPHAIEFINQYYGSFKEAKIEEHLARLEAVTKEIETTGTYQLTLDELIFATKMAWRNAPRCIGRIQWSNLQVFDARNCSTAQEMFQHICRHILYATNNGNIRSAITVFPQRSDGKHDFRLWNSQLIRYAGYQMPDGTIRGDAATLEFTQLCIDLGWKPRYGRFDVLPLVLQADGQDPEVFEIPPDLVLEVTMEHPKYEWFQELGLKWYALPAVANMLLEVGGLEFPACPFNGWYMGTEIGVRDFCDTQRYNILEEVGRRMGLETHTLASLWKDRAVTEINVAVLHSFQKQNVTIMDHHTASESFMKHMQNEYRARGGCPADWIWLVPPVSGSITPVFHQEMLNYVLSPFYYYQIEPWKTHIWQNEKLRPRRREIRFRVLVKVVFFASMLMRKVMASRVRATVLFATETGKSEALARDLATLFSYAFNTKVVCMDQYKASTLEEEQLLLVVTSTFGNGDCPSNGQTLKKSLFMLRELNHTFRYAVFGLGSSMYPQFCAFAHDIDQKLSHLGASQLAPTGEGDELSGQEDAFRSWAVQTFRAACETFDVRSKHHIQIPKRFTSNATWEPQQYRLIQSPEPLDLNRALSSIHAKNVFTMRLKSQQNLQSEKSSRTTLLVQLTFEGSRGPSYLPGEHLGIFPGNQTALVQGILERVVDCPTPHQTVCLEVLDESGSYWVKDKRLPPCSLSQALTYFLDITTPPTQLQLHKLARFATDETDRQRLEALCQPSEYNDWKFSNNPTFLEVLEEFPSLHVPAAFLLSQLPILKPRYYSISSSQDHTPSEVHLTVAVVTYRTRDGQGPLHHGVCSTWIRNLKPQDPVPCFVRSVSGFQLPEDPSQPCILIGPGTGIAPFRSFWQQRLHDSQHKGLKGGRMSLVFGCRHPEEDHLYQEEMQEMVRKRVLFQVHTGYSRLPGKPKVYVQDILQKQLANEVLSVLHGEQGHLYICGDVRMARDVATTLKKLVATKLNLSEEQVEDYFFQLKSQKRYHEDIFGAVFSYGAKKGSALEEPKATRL
rat nNOS, sequence (P29476 whole entry): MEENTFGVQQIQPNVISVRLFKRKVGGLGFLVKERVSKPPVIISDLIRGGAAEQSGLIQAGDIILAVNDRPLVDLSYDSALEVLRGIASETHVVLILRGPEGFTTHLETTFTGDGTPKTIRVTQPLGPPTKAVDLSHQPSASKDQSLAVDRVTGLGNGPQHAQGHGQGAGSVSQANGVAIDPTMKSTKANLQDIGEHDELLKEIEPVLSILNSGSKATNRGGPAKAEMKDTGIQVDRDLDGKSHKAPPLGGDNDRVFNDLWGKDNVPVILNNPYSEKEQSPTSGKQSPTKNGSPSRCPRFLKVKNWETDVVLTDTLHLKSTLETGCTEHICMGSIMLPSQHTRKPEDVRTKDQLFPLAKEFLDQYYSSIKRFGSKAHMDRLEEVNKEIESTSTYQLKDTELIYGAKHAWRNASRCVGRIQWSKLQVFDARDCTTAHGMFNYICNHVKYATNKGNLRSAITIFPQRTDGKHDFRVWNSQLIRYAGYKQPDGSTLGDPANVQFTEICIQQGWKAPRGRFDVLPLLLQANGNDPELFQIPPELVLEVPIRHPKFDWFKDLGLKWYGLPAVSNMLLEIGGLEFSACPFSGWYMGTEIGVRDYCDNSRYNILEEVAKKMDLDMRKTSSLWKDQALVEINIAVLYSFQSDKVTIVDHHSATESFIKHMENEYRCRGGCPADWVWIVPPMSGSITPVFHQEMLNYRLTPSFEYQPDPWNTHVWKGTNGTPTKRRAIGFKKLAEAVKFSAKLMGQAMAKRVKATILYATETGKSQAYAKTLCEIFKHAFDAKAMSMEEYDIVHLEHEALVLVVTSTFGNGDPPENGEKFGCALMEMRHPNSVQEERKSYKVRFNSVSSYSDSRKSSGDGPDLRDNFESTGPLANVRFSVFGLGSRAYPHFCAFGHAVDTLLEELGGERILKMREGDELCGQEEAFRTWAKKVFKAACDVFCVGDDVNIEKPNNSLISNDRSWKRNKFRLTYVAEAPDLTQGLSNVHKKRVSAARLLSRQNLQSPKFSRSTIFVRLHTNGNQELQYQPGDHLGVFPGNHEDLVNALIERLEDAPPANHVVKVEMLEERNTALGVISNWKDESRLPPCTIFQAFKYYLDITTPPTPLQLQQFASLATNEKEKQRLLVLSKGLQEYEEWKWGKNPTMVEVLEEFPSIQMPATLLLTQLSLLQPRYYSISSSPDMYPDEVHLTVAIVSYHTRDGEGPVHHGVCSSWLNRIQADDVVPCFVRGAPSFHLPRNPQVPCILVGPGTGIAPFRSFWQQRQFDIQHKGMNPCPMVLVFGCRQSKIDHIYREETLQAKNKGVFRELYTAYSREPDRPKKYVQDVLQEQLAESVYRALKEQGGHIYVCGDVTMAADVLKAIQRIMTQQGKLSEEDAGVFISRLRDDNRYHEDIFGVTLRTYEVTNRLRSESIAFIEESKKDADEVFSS

The compound `Cc1cc(N)nc(C[C@@H]2CNC[C@@H]2OCCNC(C)Cc2cccc(F)c2)c1.Cl` (mixture of isomers) [(±) 2e, 6-(((3R,4R)-4-(2-(((R/S)-1-(3-fluorophenyl)propan-2-yl)amino)ethoxy)pyrrolidin-3-yl)methyl)-4-methylpyridin-2-amine] had a Ki on rat nNOS of 0.046 µM. Besides, at bovine eNOS, the affinity corresponds to a Ki of 68 µM and the selectivity n/e is given as 1500. Also, on murine macrophage iNOS, the affinity, expressed as Ki, was 10.2 µM and the selectivity n/i came to 220.
Take `Cc1cccc(C2CC2NCCO[C@H]2CNC[C@H]2Cc2cc(C)cc(N)n2)c1` (mixture of isomers) [(±) 2c, 4-Methyl-6-(((3R,4R)-4-(2-((1S,2R/1R,2S)-2-m-tolylcyclopropylamino)ethoxy)pyrrolidin-3-yl)methyl)pyridin-2-amine]: the Ki worked out at 0.14 µM at rat nNOS and 10 µM on murine macrophage iNOS.
Consider `Cc1cc(N)nc(C[C@@H]2CNC[C@@H]2OCCN[C@H]2C[C@@H]2c2cccc(F)c2)c1` [Compound 2b, 6-(((3R,4R)-4-(2-((1S,2R)-2-(3-Fluorophenyl)cyclopropylamino)ethoxy)pyrrolidin-3-yl)methyl)-4-methylpyridin-2-amine], for which the results for the Ki on rat nNOS and at murine macrophage iNOS were 0.175 µM and 12 µM, respectively.
For `Cc1cc(N)nc(C[C@@H]2CNC[C@@H]2OCCNC2CC2c2cccc(Cl)c2)c1` (mixture of isomers) [(±) 2d, 6-(((3R,4R)-4-(2-((1S,2R/1R,2S)-2-(3-Clorophenyl)cyclopropylamino)ethoxy)pyrrolidin-3-yl)methyl)-4-methylpyridin-2-amine], the Ki at rat nNOS amounted to 0.071 µM. In addition, at bovine eNOS, the affinity, expressed as Ki, was 26 µM and the selectivity n/e is given as 370. Further, at murine macrophage iNOS, the Ki was 0.86 µM and the selectivity n/i is 12.

In general, Ki refers to the equilibrium dissociation constant of an inhibitor or competing ligand from its target. A low value points to higher affinity.
